Source: ChEMBL document CHEMBL1146866, “Structural determinants for the membrane interaction of novel bioactive undecapeptides derived from gaegurin 5” (J Med Chem, 2006)
Where a SMILES comes first, the peptide text is derived from it.

How the values were obtained:
NCI-H630 = assay: Antitumor activity against human NCI-H630 cell line; type: functional, cell-based
PC-3 = assay: Antitumor activity against human PC3 cell line; type: functional, cell-based
SK-MEL-2 = assay: Antitumor activity against human SK-MEL-2 cell line; type: functional, cell-based
SK-OV-3 = assay: Antitumor activity against human SKOV3 cell line; type: functional, cell-based
RBCs [1] = assay: Hemolytic activity against human red blood cells at 100 ug/ml; type: functional, Erythrocyte
How it was run: (§1)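 Human erythrocytes exposed to peptide. Hemolysis expressed as % relative to lysis by 0.2% Triton X-100.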

A498 = assay: Antitumor activity against human A498 cell line
A549 = assay: Antitumor activity against human A549 cell line
HCT-116 = assay: Antitumor activity against human HCT116 cell line; type: functional, cell-based
MCF7 = assay: Antitumor activity against human MCF7 cell line; type: functional, cell-based
MKN-45 = assay: Antitumor activity against human MKN45 cell line; type: functional, cell-based
RBCs [2] = assay: Hemolytic activity against human red blood cells at 200 ug/ml; type: functional, Erythrocyte; how it was run: as §1
RBCs [3] = assay: Hemolytic activity against human red blood cells at 300 ug/ml; type: functional, Erythrocyte; how it was run: as §1
RBCs [4] = assay: Hemolytic activity against human red blood cells at 400 ug/ml; type: functional, Erythrocyte; how it was run: as §1
MCF10 = assay: Antitumor activity against human MCF10a cell line

## CC[C@H](C)[C@H](NC(=O)[C@H](C)NC(=O)[C@H](CS)NC(=O)[C@H](CCCCN)NC(=O)[C@@H](NC(=O)[C@H](CO)NC(=O)[C@@H]1CCCN1C(=O)[C@H](CC(C)C)NC(=O)[C@@H](NC(=O)[C@H](CCCCN)NC(=O)[C@H](CO)NC(=O)[C@H](C)NC(=O)[C@@H](NC(=O)[C@H](CCCCN)NC(=O)[C@H](Cc1ccccc1)NC(=O)[C@H](CC(C)C)NC(=O)[C@H](C)NC(=O)CNC(=O)[C@H](CC(C)C)NC(=O)[C@@H](N)Cc1ccccc1)C(C)C)C(C)C)C(C)C)C(=O)N[C@H](C(=O)N[C@@H](CCCCN)C(=O)N[C@@H](CCCCN)C(=O)N[C@@H](CS)C(=O)O)[C@@H](C)O (H-FLGALFKVASKVLPSVKCAITKKC-OH)
NCI-H630
  IC50: 16.4 µM
  IC90: 25.1 µM
PC-3
  IC50: 17.1 µM
  IC90: 22.9 µM
SK-MEL-2
  IC50: 18.6 µM
  IC90: 18.2 µM
SK-OV-3
  IC50: 15 µM
  IC90: 23.4 µM
RBCs [1]
  Activity: 6.8%
A498
  IC50: 54.1 µM
A549
  IC50: 57.1 µM
  IC90: 89.1 µM
HCT-116
  IC50: 44.4 µM
  IC90: 89.1 µM
MCF7
  IC50: 72 µM
  IC90: 93.3 µM
MKN-45
  IC50: 13.7 µM
  IC90: 24 µM

## CC(=O)O[C@H]1C(=O)[C@@]2(C)[C@H]([C@H](OC(=O)c3ccccc3)[C@]3(O)C[C@H](OC(=O)[C@H](O)[C@@H](NC(=O)c4ccccc4)c4ccccc4)C(C)=C1C3(C)C)[C@]1(OC(C)=O)CO[C@@H]1C[C@@H]2O [PACLITAXEL]
NCI-H630
  IC90: 0.372 µM
PC-3
  IC90: 0.832 µM
SK-MEL-2
  IC90: 0.037 µM
SK-OV-3
  IC50: 0.005 µM
  IC90: 0.071 µM
A498
  IC90: 0.229 µM
A549
  IC90: 0.041 µM
HCT-116
  IC90: 0.008 µM
MCF7; read-out: IC90
  IC90: 0.015 µM
MKN-45
  IC90: 0.204 µM

## H-FLGALFKVASK-OH
RBCs [1]
  Activity: 6.06%
RBCs [2]
  Activity: 6.06%
RBCs [3]
  Activity: 6.06%
RBCs [4]
  Activity: 6.21%

## H-FLGALFKVASKVL-OH
RBCs [1]
  Activity: 25.8%

## H-FLGALFKWASK-OH
NCI-H630
  IC50: 102 µM
  IC90: 117 µM
PC-3
  IC50: 137 µM
  IC90: 195 µM
SK-OV-3
  IC50: 119 µM
  IC90: 166 µM
MCF10
  IC50: 343 µM
RBCs [1]
  Activity: 6.21%
RBCs [2]
  Activity: 6.36%
RBCs [3]
  Activity: 6.36%
RBCs [4]
  Activity: 6.67%
A498
  IC50: 169 µM
A549
  IC50: 330 µM
HCT-116
  IC50: 114 µM
  IC90: 170 µM
MCF7
  IC50: 157 µM
MCF7; read-out: IC90
  IC90: 229 µM
MKN-45
  IC50: 113 µM
  IC90: 151 µM

## H-FLGWLFKVASK-OH
NCI-H630
  IC50: 58.6 µM
  IC90: 81.3 µM
PC-3
  IC50: 95.5 µM
  IC90: 112 µM
SK-MEL-2
  IC50: 23.5 µM
  IC90: 46.8 µM
SK-OV-3
  IC50: 71.1 µM
  IC90: 89.1 µM
MCF10
  IC50: 240 µM
RBCs [1]
  Activity: 6.52%
RBCs [2]
  Activity: 6.82%
RBCs [3]
  Activity: 7.12%
RBCs [4]
  Activity: 9.24%
A498
  IC50: 56.5 µM
  IC90: 83.2 µM
A549
  IC50: 82 µM
  IC90: 102 µM
HCT-116
  IC50: 23.5 µM
  IC90: 56.2 µM
MCF7
  IC50: 59.6 µM
MCF7; read-out: IC90
  IC90: 110 µM
MKN-45
  IC50: 63.8 µM
  IC90: 85.1 µM
